From ChEMBL document CHEMBL4808175 (J Med Chem, 2021)

How the values were obtained:
[1] = biological target: T1, cGMP-specific 3',5'-cyclic phosphodiesterase (Homo sapiens, UniProt O76074); experiment: Inhibition of recombinant full length GST-tagged PDE5A1 (unknown origin) expressed in baculovirus infected Sf9 insect cells using TAMRA-cGMP as substrate incubated for 1.5 hrs by IMAP-FP assay
[2] = biological target: T2, Dual specificity calcium/calmodulin-dependent 3',5'-cyclic nucleotide phosphodiesterase 1A (Homo sapiens, UniProt P54750); experiment: Inhibition of recombinant full length GST-tagged PDE1A (unknown origin) expressed in baculovirus infected Sf9 insect cells using FAM-cAMP as substrate incubated for 1.5 hrs by IMAP-FP assay
In short: (§1)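 PDE enzymes incubated with compound or vehicle and 50 nM TAMRA-cGMP or FAM-cAMP substrate for 1.5 h at 30 °C. Activity read by IMAP fluorescence polarization. IC50 from 10 concentrations, at least two replicates each, fitted by four-parameter logistic. Dose–response repeated at least twice; mean of at least two experiments.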

[3] = biological target: T2, Dual specificity calcium/calmodulin-dependent 3',5'-cyclic nucleotide phosphodiesterase 1A; experiment: Inhibition of recombinant full length GST-tagged PDE1A (unknown origin) expressed in baculovirus infected Sf9 insect cells using TAMRA-cGMP as substrate incubated for 1.5 hrs by IMAP-FP assay; in short: as §1
[4] = biological target: T3, cGMP-dependent 3',5'-cyclic phosphodiesterase (Homo sapiens, UniProt O00408); experiment: Inhibition of recombinant full length GST-tagged PDE2A (unknown origin) expressed in baculovirus infected Sf9 insect cells using FAM-cAMP as substrate incubated for 1.5 hrs by IMAP-FP assay; in short: as §1
[5] = biological target: T3, cGMP-dependent 3',5'-cyclic phosphodiesterase; experiment: Inhibition of recombinant full length GST-tagged PDE2A (unknown origin) expressed in baculovirus infected Sf9 insect cells using TAMRA-cGMP as substrate incubated for 1.5 hrs by IMAP-FP assay; in short: as §1
[6] = biological target: T4, cGMP-inhibited 3',5'-cyclic phosphodiesterase 3A (Homo sapiens, UniProt Q14432); experiment: Inhibition of recombinant GST-tagged PDE3A (669 to end residues) (unknown origin) expressed in baculovirus infected Sf9 insect cells using FAM-cAMP as substrate incubated for 1.5 hrs by IMAP-FP assay; in short: as §1
[7] = biological target: T4, cGMP-inhibited 3',5'-cyclic phosphodiesterase 3A; experiment: Inhibition of recombinant GST-tagged PDE3A (669 to end residues) (unknown origin) expressed in baculovirus infected Sf9 insect cells using TAMRA-cGMP as substrate incubated for 1.5 hrs by IMAP-FP assay; in short: as §1
[8] = biological target: 3',5'-cyclic-AMP phosphodiesterase 4B (Homo sapiens, UniProt Q07343); experiment: Inhibition of recombinant full length GST-tagged PDE4B2 (unknown origin) expressed in baculovirus infected Sf9 insect cells using FAM-cAMP as substrate incubated for 1.5 hrs by IMAP-FP assay; in short: as §1
[9] = biological target: Cone cGMP-specific 3',5'-cyclic phosphodiesterase subunit alpha' (Homo sapiens, UniProt P51160); experiment: Inhibition of recombinant full length GST-tagged PDE6C (unknown origin) expressed in baculovirus infected Sf9 insect cells using TAMRA-cGMP as substrate incubated for 1.5 hrs by IMAP-FP assay; in short: as §1
[10] = biological target: High affinity 3',5'-cyclic-AMP phosphodiesterase 7A (Homo sapiens, UniProt Q13946); experiment: Inhibition of recombinant GST-tagged PDE7A (122 to end residues) (unknown origin) expressed in baculovirus infected Sf9 insect cells using FAM-cAMP as substrate incubated for 1.5 hrs by IMAP-FP assay; in short: as §1
[11] = biological target: High affinity cAMP-specific and IBMX-insensitive 3',5'-cyclic phosphodiesterase 8A (Homo sapiens, UniProt O60658); experiment: Inhibition of recombinant GST-tagged full length PDE8A1 (unknown origin) expressed in baculovirus infected Sf9 insect cells using FAM-cAMP as substrate incubated for 1.5 hrs by IMAP-FP assay; in short: as §1
[12] = biological target: T5, cAMP and cAMP-inhibited cGMP 3',5'-cyclic phosphodiesterase 10A (Homo sapiens, UniProt Q9Y233); experiment: Inhibition of recombinant GST-tagged full length PDE10A2 (unknown origin) expressed in baculovirus infected Sf9 insect cells using FAM-cAMP as substrate incubated for 1.5 hrs by IMAP-FP assay; in short: as §1
[13] = biological target: T5, cAMP and cAMP-inhibited cGMP 3',5'-cyclic phosphodiesterase 10A; experiment: Inhibition of recombinant GST-tagged full length PDE10A2 (unknown origin) expressed in baculovirus infected Sf9 insect cells using TAMRA-cGMP as substrate incubated for 1.5 hrs by IMAP-FP assay; in short: as §1
[14] = biological target: T6, Dual 3',5'-cyclic-AMP and -GMP phosphodiesterase 11A (Homo sapiens, UniProt Q9HCR9); experiment: Inhibition of recombinant GST-tagged full length PDE11A4 (unknown origin) expressed in baculovirus infected Sf9 insect cells using FAM-cAMP as substrate incubated for 1.5 hrs by IMAP-FP assay; in short: as §1
[15] = biological target: T6, Dual 3',5'-cyclic-AMP and -GMP phosphodiesterase 11A; experiment: Inhibition of recombinant GST-tagged full length PDE11A4 (unknown origin) expressed in baculovirus infected Sf9 insect cells using TAMRA-cGMP as substrate incubated for 1.5 hrs by IMAP-FP assay; in short: as §1
Homo sapiens [16] = species on record: Homo sapiens; experiment: Selectivity ratio of IC50 for recombinant full length GST-tagged PDE6C (unknown origin) expressed in baculovirus infected Sf9 insect cells to IC50 for recombinant full length GST-tagged PDE5A1 (unknown origin) expressed in baculovirus infected Sf9 insect cells using TAMRA-cGMP as substrate incubated for 1.5 hrs by IMAP-FP assay using TAMRA-cGMP as substrate incubated for 1.5 hrs by IMAP-FP assay
Homo sapiens [17] = species on record: Homo sapiens; experiment: Selectivity ratio of IC50 for recombinant GST-tagged full length PDE11A4 (unknown origin) expressed in baculovirus infected Sf9 insect cells to IC50 for recombinant full length GST-tagged PDE5A1 (unknown origin) expressed in baculovirus infected Sf9 insect cells using TAMRA-cGMP as substrate incubated for 1.5 hrs by IMAP-FP assay using TAMRA-cGMP as substrate incubated for 1.5 hrs by IMAP-FP assay
[18] = biological target: T1, cGMP-specific 3',5'-cyclic phosphodiesterase; experiment: Inhibition of PDE5A in HEK293 cells stably transfected with cGMP biosensor assessed as increase in SNP-induced intracellular cGMP level measured after 90 mins by luminescence assay; type: cell-based
[19] = biological target: High affinity cGMP-specific 3',5'-cyclic phosphodiesterase 9A (Homo sapiens, UniProt O76083); experiment: Inhibition of recombinant GST-tagged full length PDE9A2 (unknown origin) expressed in baculovirus infected Sf9 insect cells using substrate incubated for 1.5 hrs by IMAP-FP assay
in vitro = settings: human, microsomes

T2 sequence (P54750 whole entry): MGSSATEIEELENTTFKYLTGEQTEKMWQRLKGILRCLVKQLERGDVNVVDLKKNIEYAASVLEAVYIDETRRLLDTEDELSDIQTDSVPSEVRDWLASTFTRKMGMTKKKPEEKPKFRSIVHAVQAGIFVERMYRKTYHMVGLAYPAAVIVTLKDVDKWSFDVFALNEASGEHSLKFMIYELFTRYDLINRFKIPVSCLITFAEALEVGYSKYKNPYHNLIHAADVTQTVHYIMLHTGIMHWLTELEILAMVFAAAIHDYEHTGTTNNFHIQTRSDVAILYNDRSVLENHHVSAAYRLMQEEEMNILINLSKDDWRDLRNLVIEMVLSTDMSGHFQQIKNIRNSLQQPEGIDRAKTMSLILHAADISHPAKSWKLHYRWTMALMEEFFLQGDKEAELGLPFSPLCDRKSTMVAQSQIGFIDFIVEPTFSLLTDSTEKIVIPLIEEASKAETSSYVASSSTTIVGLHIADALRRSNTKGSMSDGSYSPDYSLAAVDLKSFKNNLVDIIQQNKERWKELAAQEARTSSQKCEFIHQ
T5 sequence (Q9Y233 whole entry): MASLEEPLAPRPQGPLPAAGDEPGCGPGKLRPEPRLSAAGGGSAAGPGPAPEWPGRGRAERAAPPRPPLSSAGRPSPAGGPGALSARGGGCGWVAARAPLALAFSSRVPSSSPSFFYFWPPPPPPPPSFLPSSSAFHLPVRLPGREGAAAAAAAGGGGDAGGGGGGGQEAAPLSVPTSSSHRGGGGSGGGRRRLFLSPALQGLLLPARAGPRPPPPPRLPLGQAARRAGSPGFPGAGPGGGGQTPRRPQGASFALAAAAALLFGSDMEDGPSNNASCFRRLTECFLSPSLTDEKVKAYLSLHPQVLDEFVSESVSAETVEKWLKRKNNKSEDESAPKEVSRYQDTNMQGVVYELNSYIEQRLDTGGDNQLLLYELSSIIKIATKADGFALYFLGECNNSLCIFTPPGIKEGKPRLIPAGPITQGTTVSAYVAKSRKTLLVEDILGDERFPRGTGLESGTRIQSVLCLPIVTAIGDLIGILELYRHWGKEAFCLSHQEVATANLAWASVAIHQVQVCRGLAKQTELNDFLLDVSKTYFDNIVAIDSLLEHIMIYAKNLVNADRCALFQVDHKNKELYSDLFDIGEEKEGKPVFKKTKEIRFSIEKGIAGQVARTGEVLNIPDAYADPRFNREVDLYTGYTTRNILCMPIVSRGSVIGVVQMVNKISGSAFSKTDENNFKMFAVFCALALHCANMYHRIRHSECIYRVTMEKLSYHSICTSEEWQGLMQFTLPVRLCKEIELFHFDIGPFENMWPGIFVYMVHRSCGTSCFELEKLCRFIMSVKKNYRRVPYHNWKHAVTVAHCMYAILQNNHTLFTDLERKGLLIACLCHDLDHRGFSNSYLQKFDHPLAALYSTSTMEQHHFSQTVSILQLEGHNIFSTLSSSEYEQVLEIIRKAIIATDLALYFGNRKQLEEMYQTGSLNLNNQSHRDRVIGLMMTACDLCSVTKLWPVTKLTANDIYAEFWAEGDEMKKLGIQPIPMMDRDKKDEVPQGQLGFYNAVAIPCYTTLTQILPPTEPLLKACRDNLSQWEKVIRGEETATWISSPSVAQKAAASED
T4 sequence (Q14432 whole entry): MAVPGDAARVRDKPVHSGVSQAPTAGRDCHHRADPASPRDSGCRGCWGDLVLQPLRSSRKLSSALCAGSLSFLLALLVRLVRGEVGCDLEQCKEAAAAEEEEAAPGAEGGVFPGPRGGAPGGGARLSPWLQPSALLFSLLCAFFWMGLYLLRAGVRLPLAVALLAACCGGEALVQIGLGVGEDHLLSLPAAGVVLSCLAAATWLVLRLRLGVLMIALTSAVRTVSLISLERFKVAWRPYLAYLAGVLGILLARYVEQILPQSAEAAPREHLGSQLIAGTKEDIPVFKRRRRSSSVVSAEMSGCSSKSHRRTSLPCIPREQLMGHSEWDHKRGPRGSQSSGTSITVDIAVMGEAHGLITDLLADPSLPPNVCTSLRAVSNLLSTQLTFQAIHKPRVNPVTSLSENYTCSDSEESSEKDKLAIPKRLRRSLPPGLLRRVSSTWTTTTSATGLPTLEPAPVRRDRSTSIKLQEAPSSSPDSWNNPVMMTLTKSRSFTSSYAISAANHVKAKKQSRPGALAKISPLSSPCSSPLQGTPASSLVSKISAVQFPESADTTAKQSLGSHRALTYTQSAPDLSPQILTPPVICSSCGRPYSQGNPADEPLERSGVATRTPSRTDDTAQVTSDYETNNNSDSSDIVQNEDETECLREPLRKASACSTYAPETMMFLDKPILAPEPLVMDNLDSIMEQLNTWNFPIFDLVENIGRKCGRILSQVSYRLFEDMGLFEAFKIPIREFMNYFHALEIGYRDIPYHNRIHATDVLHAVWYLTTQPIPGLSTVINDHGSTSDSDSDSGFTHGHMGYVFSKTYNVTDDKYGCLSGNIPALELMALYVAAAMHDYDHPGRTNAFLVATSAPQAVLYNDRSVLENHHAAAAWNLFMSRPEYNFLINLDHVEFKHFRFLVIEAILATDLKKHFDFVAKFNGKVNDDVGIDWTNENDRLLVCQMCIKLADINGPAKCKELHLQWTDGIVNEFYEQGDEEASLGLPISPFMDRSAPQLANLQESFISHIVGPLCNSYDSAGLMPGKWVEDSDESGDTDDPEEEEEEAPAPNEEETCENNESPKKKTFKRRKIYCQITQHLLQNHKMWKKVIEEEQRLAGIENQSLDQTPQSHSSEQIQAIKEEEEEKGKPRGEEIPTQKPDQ
T6 sequence (Q9HCR9 whole entry): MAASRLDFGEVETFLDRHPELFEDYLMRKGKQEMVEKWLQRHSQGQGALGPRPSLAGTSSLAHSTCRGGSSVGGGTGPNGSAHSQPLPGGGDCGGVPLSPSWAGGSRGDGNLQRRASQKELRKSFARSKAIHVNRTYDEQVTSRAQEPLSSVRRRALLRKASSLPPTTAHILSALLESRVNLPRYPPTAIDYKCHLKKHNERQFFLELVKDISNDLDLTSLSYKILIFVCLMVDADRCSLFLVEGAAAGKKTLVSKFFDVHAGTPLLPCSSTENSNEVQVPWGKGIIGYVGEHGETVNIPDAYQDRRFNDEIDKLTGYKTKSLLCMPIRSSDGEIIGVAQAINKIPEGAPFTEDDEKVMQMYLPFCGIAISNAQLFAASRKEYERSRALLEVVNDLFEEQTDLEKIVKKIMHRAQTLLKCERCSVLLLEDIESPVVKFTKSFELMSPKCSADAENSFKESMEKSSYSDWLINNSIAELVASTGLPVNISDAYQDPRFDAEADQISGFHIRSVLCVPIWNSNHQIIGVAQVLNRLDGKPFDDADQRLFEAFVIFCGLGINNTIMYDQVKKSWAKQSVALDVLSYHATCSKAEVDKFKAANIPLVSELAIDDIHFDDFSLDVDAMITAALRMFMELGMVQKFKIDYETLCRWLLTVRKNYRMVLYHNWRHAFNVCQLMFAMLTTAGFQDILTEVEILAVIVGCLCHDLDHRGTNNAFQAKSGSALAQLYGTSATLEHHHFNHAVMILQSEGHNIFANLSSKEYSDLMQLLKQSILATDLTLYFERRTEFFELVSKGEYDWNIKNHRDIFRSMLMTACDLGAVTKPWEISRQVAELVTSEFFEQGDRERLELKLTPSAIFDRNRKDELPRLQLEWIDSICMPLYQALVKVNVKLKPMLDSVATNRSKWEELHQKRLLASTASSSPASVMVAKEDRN
T3 sequence (O00408 whole entry): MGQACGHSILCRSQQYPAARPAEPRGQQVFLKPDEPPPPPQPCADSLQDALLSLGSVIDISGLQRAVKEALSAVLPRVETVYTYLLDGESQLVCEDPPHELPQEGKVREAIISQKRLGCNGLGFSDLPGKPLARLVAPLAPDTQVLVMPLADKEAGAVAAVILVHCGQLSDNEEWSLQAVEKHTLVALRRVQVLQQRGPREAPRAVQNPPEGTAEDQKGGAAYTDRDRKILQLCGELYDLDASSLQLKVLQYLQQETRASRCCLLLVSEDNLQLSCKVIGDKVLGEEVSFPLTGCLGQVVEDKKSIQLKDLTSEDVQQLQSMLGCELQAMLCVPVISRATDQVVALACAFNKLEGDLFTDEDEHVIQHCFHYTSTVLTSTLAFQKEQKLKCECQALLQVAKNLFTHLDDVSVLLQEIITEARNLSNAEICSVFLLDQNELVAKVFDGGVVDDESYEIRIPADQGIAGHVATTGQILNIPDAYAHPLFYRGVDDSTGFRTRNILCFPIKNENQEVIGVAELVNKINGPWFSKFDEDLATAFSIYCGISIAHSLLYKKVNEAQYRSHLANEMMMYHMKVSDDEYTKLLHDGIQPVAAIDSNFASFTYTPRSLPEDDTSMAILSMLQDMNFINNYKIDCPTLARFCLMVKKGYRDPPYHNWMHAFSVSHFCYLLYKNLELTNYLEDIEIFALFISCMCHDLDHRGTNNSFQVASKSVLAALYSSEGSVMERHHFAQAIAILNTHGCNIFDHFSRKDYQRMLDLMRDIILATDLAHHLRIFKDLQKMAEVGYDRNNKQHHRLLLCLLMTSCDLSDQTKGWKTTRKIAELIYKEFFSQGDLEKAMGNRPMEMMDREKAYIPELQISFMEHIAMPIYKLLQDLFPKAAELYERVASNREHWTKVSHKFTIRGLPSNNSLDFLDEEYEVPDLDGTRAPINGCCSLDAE
Chain of High affinity 3',5'-cyclic-AMP phosphodiesterase 7A (Q13946 whole entry): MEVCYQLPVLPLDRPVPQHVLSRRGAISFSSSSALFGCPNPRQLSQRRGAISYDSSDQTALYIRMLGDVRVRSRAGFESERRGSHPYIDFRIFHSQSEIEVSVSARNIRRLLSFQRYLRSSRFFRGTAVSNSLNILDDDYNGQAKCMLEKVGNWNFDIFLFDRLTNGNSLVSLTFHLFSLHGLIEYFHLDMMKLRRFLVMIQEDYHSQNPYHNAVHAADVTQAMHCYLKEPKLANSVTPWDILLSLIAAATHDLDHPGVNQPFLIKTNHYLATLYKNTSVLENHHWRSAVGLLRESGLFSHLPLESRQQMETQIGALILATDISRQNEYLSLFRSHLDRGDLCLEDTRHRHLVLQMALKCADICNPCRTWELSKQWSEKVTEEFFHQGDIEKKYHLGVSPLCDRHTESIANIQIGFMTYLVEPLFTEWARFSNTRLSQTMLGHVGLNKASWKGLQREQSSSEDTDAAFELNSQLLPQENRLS

With `COc1ccc(C2CC(c3ccccc3C)=NN2c2ccc(C(=O)O)cc2)cc1F` (stereo unspecified) as the compound, how does the IC50 [1] read?
The IC50 was 130 nM.

For `COc1ccc(C2CC(c3ccccc3C)=NN2c2ccc(C(=O)N3CCN(C)CC3)cc2)cc1F` (stereo unspecified), which IC50 [1] is on record?
Its IC50 is 40 nM.

And the IC50 [2]?
The IC50 was greater than 10000 nM.

What about the IC50 [3] of the same compound?
The IC50 was greater than 10000 nM.

What about the IC50 [4] of the same compound?
The IC50 was greater than 10000 nM.

What about the IC50 [5] of the same compound?
Its IC50 is greater than 10000 nM.

What about the IC50 [6] of the same compound?
The IC50 was greater than 10000 nM.

What about the IC50 [7] of the same compound?
The IC50 was greater than 10000 nM.

And the IC50 [8]?
Its IC50 is greater than 10000 nM.

What about the IC50 [9] of the same compound?
The IC50 was greater than 10000 nM.

What about the IC50 [10] of the same compound?
Its IC50 is greater than 10000 nM.

And the IC50 [11]?
Its IC50 is greater than 10000 nM.

What about the IC50 [12] of the same compound?
The IC50 was greater than 10000 nM.

What about the IC50 [13] of the same compound?
The IC50 was greater than 10000 nM.

And the IC50 [14]?
Its IC50 is greater than 10000 nM.

And the IC50 [15]?
The IC50 was greater than 10000 nM.

What about the Ratio IC50 (Homo sapiens [16]) of the same compound?
The Ratio IC50 was greater than 250.

What about the Ratio IC50 (Homo sapiens [17]) of the same compound?
The Ratio IC50 was greater than 250.

And the EC50 [18]?
The EC50 was 13800 nM.

And the IC50 [19]?
The IC50 was greater than 10000 nM.

Which IC50 [1] does the source give for `COc1ccc(C2CC(C(C)(C)C)=NN2c2ccc(C(=O)O)cc2)cc1F` (stereo unspecified) here?
Its IC50 is 590 nM.

For `COc1cc(C2CC(C(C)(C)C)=NN2c2ccc(C(=O)N3CCN(C)CC3)cc2)ccc1F` (stereo unspecified), which IC50 [1] is on record?
Its IC50 is 1290 nM.

With `COc1ccc(C2C3Cc4ccccc4C3=NN2c2ccc(C(=O)O)cc2)cc1` (stereo unspecified) as the compound, how does the IC50 [1] read?
Its IC50 is 1440 nM.

For `CC(C)(C)C1=NN(c2ccc(C(=O)O)cc2)C(c2ccc(OC(F)(F)F)cc2)C1` (stereo unspecified), which IC50 [1] is on record?
Its IC50 is 10000 nM.

For `COc1ccc(C2CC(C(C)(C)C)=NN2c2ccc(C(=O)N3CCN(C)CC3)cc2)cc1` (stereo unspecified), which IC50 [1] is on record?
Its IC50 is 90 nM.

Which IC50 [1] does the source give for `CCCCNC(=O)c1ccc(N2N=C(c3ccccc3C)CC2c2ccc(OC)cc2)cc1` (stereo unspecified) here?
The IC50 was 280 nM.

With `COc1cc(C2CC(C(C)(C)C)=NN2c2ccc(C(=O)O)cc2)ccc1F` (stereo unspecified) as the compound, how does the IC50 [1] read?
Its IC50 is 10100 nM.

For `CCCCNC(=O)c1ccc(N2N=C(C(C)(C)C)CC2c2ccc(OC)cc2)cc1` (stereo unspecified), which IC50 [1] is on record?
The IC50 was 1200 nM.

Which IC50 [1] does the source give for `COc1ccc(C2CC(c3ccc(O)cc3)=NN2c2ccc(C(=O)O)cc2)cc1` (stereo unspecified) here?
The IC50 was 2500 nM.

With `COc1ccc(C2CC(C(C)(C)C)=NN2c2ccc(C(=O)O)cc2)cc1Cl` (stereo unspecified) as the compound, how does the IC50 [1] read?
Its IC50 is 900 nM.

With `COc1ccc(C2CC(c3cccc(C)c3)=NN2c2ccc(C(=O)O)cc2)cc1` (stereo unspecified) as the compound, how does the IC50 [1] read?
The IC50 was 1560 nM.

With `CCOc1c(F)cc(C2CC(C(C)(C)C)=NN2c2ccc(C(=O)O)cc2)cc1F` (stereo unspecified) as the compound, how does the IC50 [1] read?
Its IC50 is 200 nM.

Which IC50 [1] does the source give for `COc1ccc(C2CC(c3ccccc3C)=NN2c2ccc(C(=O)N3CCOCC3)cc2)cc1` (stereo unspecified) here?
The IC50 was 29 nM.

With `CCOc1c(F)cc(C2CC(C(C)(C)C)=NN2c2ccc(C(=O)N3CCN(C)CC3)cc2)cc1F` (stereo unspecified) as the compound, how does the IC50 [1] read?
Its IC50 is 130 nM.

With `CC(C)NCC(O)COc1cccc2ccccc12` (stereo unspecified) [PROPRANOLOL] as the compound, how does the half-life at 1 h, 1 µM (in vitro) read?
The half-life at 1 h, 1 µM was greater than 1 h.

Which IC50 [1] does the source give for `COc1ccc(C2CC(c3ccccc3)=NN2c2ccc(C(=O)O)cc2)cc1F` (stereo unspecified) here?
Its IC50 is 1190 nM.
